For orientation: Ki means the equilibrium dissociation constant of an inhibitor or competing ligand from its target. A word on the EC50: it is the concentration needed to bring the measured effect to its halfway point. High values mean lower potency in that assay, low ones higher potency in that assay. As a reminder, the Emax is the maximal effect, on the per cent scale that the assay sets.

Experiment [1] addresses T1, Melatonin receptor type 1A (Homo sapiens, UniProt P48039). The experiment in a line: Displacement of 2-[125I]-Iodomelatonin from human MT1 receptor expressed in CHO cell membranes after 120 mins by filter binding method. In outline: (§1)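 Membranes from CHO cells stably expressing human MT1 or MT2 were incubated with 20 pM 2-[125I]-iodomelatonin and test drug in 50 mM Tris-HCl pH 7.4, 5 mM MgCl2, for 120 min at 37 °C. Nonspecific binding was set with 1 µM melatonin. Filtration onto PEI-soaked GF/B filters. Seven concentrations in duplicate gave IC50, converted to Ki by Cheng-Prusoff. Ki is the geometric mean of ≥2 experiments.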

The target of experiment [2] is T2, Melatonin receptor type 1B (Homo sapiens, UniProt P49286).
T2 sequence (P49286 whole entry): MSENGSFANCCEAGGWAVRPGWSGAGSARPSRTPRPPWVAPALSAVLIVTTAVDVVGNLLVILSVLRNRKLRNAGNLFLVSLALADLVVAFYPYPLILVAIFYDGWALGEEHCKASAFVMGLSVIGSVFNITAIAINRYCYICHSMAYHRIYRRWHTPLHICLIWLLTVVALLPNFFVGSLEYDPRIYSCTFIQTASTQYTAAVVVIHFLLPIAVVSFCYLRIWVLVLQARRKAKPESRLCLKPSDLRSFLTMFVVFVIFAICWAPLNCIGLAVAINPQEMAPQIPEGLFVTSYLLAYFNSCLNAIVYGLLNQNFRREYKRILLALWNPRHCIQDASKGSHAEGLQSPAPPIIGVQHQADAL
The experiment in a line: Displacement of 2-[125I]-Iodomelatonin from human MT2 receptor expressed in CHO cell membranes after 120 mins by filter binding method. The procedure, abridged: as §1

The species named for another experiment is Homo sapiens. The experiment in a line: Selectivity ratio of Ki for human MT1 receptor to Ki for human MT2 receptor.
Experiment [3] addresses T1, Melatonin receptor type 1A. Kind of experiment: Intrinsic activity at human MT1 receptor expressed in CHO cell membranes after 1 hr by [35S]GTPgammaS binding assay. Format: functional. The procedure, abridged:
(§2)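 CHO-MT1 or MT2 membranes (20 µg/mL) were incubated with drug and 0.2 nM [35S]GTPγS for 1 h at room temperature. Buffer was 20 mM HEPES pH 7.4, 100 mM NaCl, 3 µM GDP, 3 mM MgCl2, 20 µg/mL saponin. Nonspecific binding was set with 10 µM GTPγS, followed by filtration. Seven concentrations in duplicate gave Emax, relative to 1 µM melatonin. Emax is the arithmetic mean ± SEM of ≥2 experiments.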
In general terms: GTPγS is a poorly hydrolysed GTP analogue; its binding reports G protein activation.

For experiment [4], the target named is T3, Melatonin receptor type 1B (Homo sapiens) (UniProt P49286).
T3 sequence (whole entry): T2 sequence (P49286 whole entry)
Kind of experiment: (§3) Intrinsic activity at human MT2 receptor expressed in CHO cell membranes after 1 hr by [35S]GTPgammaS binding assay. Format: functional. The procedure, abridged: as §2

In experiment [5] the target is T2, Melatonin receptor type 1B. The description is as §3. Format: functional. The procedure, abridged:
as §2

The structures appear in SMILES notation.

T1 sequence (P48039 whole entry): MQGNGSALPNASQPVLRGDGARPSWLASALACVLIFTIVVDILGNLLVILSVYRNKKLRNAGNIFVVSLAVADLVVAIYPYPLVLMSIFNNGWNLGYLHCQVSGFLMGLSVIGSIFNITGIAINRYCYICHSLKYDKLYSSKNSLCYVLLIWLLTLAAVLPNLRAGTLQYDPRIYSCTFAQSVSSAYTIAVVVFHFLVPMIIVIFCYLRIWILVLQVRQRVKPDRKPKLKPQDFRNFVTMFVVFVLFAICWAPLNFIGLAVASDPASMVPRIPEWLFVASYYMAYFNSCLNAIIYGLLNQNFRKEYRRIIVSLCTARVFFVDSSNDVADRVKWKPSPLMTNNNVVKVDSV

Consider `CCN1CC(CNC(C)=O)Cc2ccccc21` (racemic), for which the Ki stood at 20 nM in experiment [1] and 1 nM in experiment [2]. In addition, the Ratio Ki in the experiment listed under Homo sapiens stood at 20. Further, the results for the EC50 in experiment [3] and in experiment [5] were above 10000 nM and 7 nM, respectively. This compound showed an Emax in experiment [4] of 59%.
As for `CC(=O)NCC1Cc2ccccc2N(C)C1` (racemic), the Ki in experiment [1] is 83 nM; in experiment [2], 15 nM. For the same compound, the Ratio Ki in the experiment filed under Homo sapiens worked out at 5.5. The EC50 in experiment [3] was above 10000 nM; in experiment [5], 10 nM. In experiment [4], the Emax worked out at 32%.
Regarding `CC(=O)NCC1Cc2ccccc2N(c2ccccc2)C1` (single isomer, unassigned; (-)) [listing 1 of 2 here], the Emax in experiment [3] stood at 30%; in experiment [4], 29%.
Regarding `CCC(=O)NCC1=C(c2ccccc2)c2ccccc2CC1`, the Ki came to 28 nM in experiment [1] and 3.8 nM in experiment [2]. The Ratio Ki in the experiment filed under Homo sapiens is 7.4. Further, the results for the Emax in experiment [3] and in experiment [4] were 16% and 30%, respectively.
For `CCC(=O)NC1Cc2ccccc2N(Cc2ccccc2)C1` (racemic), the Ki in experiment [1] was 892 nM; in experiment [2], 6 nM. Moreover, in the experiment filed under Homo sapiens, the Ratio Ki was 149. Moreover, in experiment [5], the EC50 was above 10000 nM.
Regarding `CCC(=O)NC[C@@H]1CN(C)c2ccccc2[C@@H]1c1ccccc1` (racemic), the Ki turned out to be 3.4 nM in experiment [1] and 0.48 nM in experiment [2]. Also, in the experiment listed under Homo sapiens, the Ratio Ki amounted to 7.1. Besides, the Emax in experiment [3] was found to be 82%; in experiment [4], 75%.
Take `CCC(=O)NC[C@@H]1CCc2ccccc2[C@H]1c1ccccc1` (racemic): the Ki in experiment [1] was determined as 62 nM; in experiment [2], 0.23 nM. For the same compound, in the experiment filed under Homo sapiens, the Ratio Ki came to 270. The Emax is 61% in experiment [3] and 78% in experiment [4].
`CC(=O)NCC1CNc2ccccc2C1` (racemic): the Ki in experiment [1] came to 430 nM; in experiment [2] it was 110 nM. Moreover, in the experiment listed under Homo sapiens, the Ratio Ki is 3.9.
In the case of `CC(=O)NCC1Cc2ccccc2N(c2ccccc2)C1` (racemic) [listing 1 of 2 here], the Ki is 2.4 to 3 nM in experiment [1] and 0.3 to 1.2 nM in experiment [2]. The EC50 in experiment [3] and in experiment [5] was above 10000 nM each time.
For the compound `CCC(=O)NC[C@@H]1CCc2ccccc2[C@@H]1c1ccccc1` (racemic), the results for the Ki in experiment [1] and in experiment [2] were 3.5 nM and 0.22 nM, respectively. In addition, in the experiment filed under Homo sapiens, the Ratio Ki amounted to 16. Moreover, the values for the maximal response (Emax) in experiment [3] and in experiment [4] were 56% and 75%, respectively.
Consider `CC(=O)NCC1Cc2ccccc2N(c2ccccc2)C1` (racemic) [listing 2 of 2 here], for which, in the experiment listed under Homo sapiens, the Ratio Ki is 10. Besides, the Emax in experiment [3] stood at 27%; in experiment [4], 10%.
On to `CC(=O)NCC1Cc2ccccc2N(c2ccccc2)C1` (stereo in doubt; (+)-15e) [listing 1 of 2 here], for which the Ki was determined as 1.58 nM in experiment [1] and 0.78 nM in experiment [2].
Take `CC(=O)NCC1Cc2ccccc2N(c2ccccc2)C1` (stereo in doubt; (+)-15e) [listing 2 of 2 here]: the Emax is 25% in experiment [3] and 5% in experiment [4].
Turning to `CCC(=O)NC1Cc2ccccc2N(c2ccccc2)C1` (racemic), the Ki in experiment [1] was 22 nM; in experiment [2] it was 2 nM. Besides, the Ratio Ki in the experiment listed under Homo sapiens came to 11. Besides, the EC50 in experiment [3] amounted to 20 nM; in experiment [5], 1 nM. The Emax was found to be 29% in experiment [3] and 41% in experiment [4].
Turning to `CC(=O)NCC1Cc2ccccc2N(c2ccccc2)C1` (single isomer, unassigned; (-)) [listing 2 of 2 here], the Ki was 3.02 nM in experiment [1] and 1.38 nM in experiment [2].
In the case of `CC(=O)NCC1Cc2ccccc2N(CCc2ccccc2)C1` (racemic), the Ki in experiment [1] was 246 nM; in experiment [2] it was 47 nM. The Ratio Ki in the experiment filed under Homo sapiens is 5.2. Also, the Emax in experiment [4] came out at 47%. In experiment [5], this compound displayed an EC50 of 80 nM.
In the same order, the values of `CC(=O)NCC1Cc2ccccc2N(Cc2ccccc2)C1` (racemic) are 59 nM, 1 nM, 59, 28% and 3 nM.

Values taken from ChEMBL document CHEMBL4043301, “Tetrahydroquinoline Ring as a Versatile Bioisostere of Tetralin for Melatonin Receptor Ligands” (J Med Chem, 2018).
